Several values for one entry are separate records, joined by “and”; a condition that tells them apart may be missing. Identical values can stand only once.
Test system: Fibroblast
Experiment: Multiplex assay against human fibroblast
Assay type: toxicity, cell-based
Method in brief: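 Cells were classed with CellPathfinder machine-learning gating, first as Hoechst high-intensity objects or normal cells, then (normal cells) as healthy, pyknosed or fragmented nuclei, and finally (pyknosed cells) as mitotic or apoptotic. Staining of live cells at seeding used Hoechst33342, BioTracker Green Microtubule Cytoskeleton Dye, MitoTracker Red and Annexin V Alexa Fluor 680, with imaging on a CQ1 microscope at 37°C and 5% CO2 after compound addition. Tubulin, mitochondrial-mass and membrane-permeability phenotypes are per cents of healthy-nucleus cells.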

[1] = 12 h, 1 µM, compound concentration 1 uM, replicate 1
[2] = 12 h, 1 µM, compound concentration 1 uM, replicate 2
[3] = 12 h, 10 µM, compound concentration 10 uM, replicate 1
[4] = 12 h, 10 µM, compound concentration 10 uM, replicate 2
[5] = 24 h, 1 µM, compound concentration 1 uM, replicate 1
[6] = 24 h, 1 µM, compound concentration 1 uM, replicate 2
[7] = 24 h, 10 µM, compound concentration 10 uM, replicate 1
[8] = 24 h, 10 µM, compound concentration 10 uM, replicate 2
[9] = 48 h, 10 µM, compound concentration 10 uM, replicate 1
[10] = 48 h, 10 µM, compound concentration 10 uM, replicate 2

CCCS(=O)(=O)Nc1ccc(F)c(C(=O)c2c[nH]c3ncc(Cl)cc23)c1F [PLX-4720]
Population Apoptotic (%) [1]: 55%
Population Fragmented Nuclei (%) [1]: 20%
Population Healthy Nuclei (%) [1]: 62%
Population Hoechst High Intensity Objects (%) [1]: 10%
Population Membrane Permeable-Phenotype (%) [1]: 5%
Population Mitochondria Different-Phenotype (%) [1]: 6%
Population Mitotic Cells (%) [1]: 44%
Population Normal (%) [1]: 89%
Population Pyknosed Nuclei (%) [1]: 17%
Population Tubulin-Different-Phenotype (%) [1]: 14%
Total Cell Count [1]: 234
Population Apoptotic (%) [2]: 28%
Population Fragmented Nuclei (%) [2]: 56%
Population Healthy Nuclei (%) [2]: 31%
Population Hoechst High Intensity Objects (%) [2]: 29%
Population Membrane Permeable-Phenotype (%) [2]: 22%
Population Mitochondria Different-Phenotype (%) [2]: 11%
Population Mitotic Cells (%) [2]: 71%
Population Normal (%) [2]: 70%
Population Pyknosed Nuclei (%) [2]: 12%
Population Tubulin-Different-Phenotype (%) [2]: 27%
Total Cell Count [2]: 81
Population Apoptotic (%) [3]: 65%
Population Fragmented Nuclei (%) [3]: 23%
Population Healthy Nuclei (%) [3]: 63%
Population Hoechst High Intensity Objects (%) [3]: 13%
Population Membrane Permeable-Phenotype (%) [3]: 3%
Population Mitotic Cells (%) [3]: 34%
Population Normal (%) [3]: 86%
Population Pyknosed Nuclei (%) [3]: 13%
Population Tubulin-Different-Phenotype (%) [3]: 5%
Total Cell Count [3]: 254
Population Apoptotic (%) [4]: 60%
Population Fragmented Nuclei (%) [4]: 65%
Population Healthy Nuclei (%) [4]: 26%
Population Hoechst High Intensity Objects (%) [4]: 36%
Population Membrane Permeable-Phenotype (%) [4]: 6%
Population Mitochondria Different-Phenotype (%) [4]: 6%
Population Mitotic Cells (%) [4]: 40%
Population Normal (%) [4]: 63%
Population Pyknosed Nuclei (%) [4]: 8%
Population Tubulin-Different-Phenotype (%) [4]: 0%
Total Cell Count [4]: 95
Population Apoptotic (%) [5]: 53%
Population Fragmented Nuclei (%) [5]: 25%
Population Healthy Nuclei (%) [5]: 61%
Population Hoechst High Intensity Objects (%) [5]: 11%
Population Membrane Permeable-Phenotype (%) [5]: 7%
Population Mitochondria Different-Phenotype (%) [5]: 10%
Population Mitotic Cells (%) [5]: 46%
Population Normal (%) [5]: 88%
Population Pyknosed Nuclei (%) [5]: 12%
Population Tubulin-Different-Phenotype (%) [5]: 22%
Total Cell Count [5]: 249
Population Apoptotic (%) [6]: 25%
Population Fragmented Nuclei (%) [6]: 47%
Population Healthy Nuclei (%) [6]: 34%
Population Hoechst High Intensity Objects (%) [6]: 40%
Population Membrane Permeable-Phenotype (%) [6]: 13%
Population Mitochondria Different-Phenotype (%) [6]: 6%
Population Mitotic Cells (%) [6]: 75%
Population Normal (%) [6]: 59%
Population Pyknosed Nuclei (%) [6]: 18%
Population Tubulin-Different-Phenotype (%) [6]: 13%
Total Cell Count [6]: 74
Population Apoptotic (%) [7]: 70%
Population Fragmented Nuclei (%) [7]: 23%
Population Healthy Nuclei (%) [7]: 63%
Population Hoechst High Intensity Objects (%) [7]: 18%
Population Membrane Permeable-Phenotype (%) [7]: 3%
Population Mitochondria Different-Phenotype (%) [7]: 4%
Population Mitotic Cells (%) [7]: 29%
Population Normal (%) [7]: 81%
Population Pyknosed Nuclei (%) [7]: 12%
Population Tubulin-Different-Phenotype (%) [7]: 1%
Total Cell Count [7]: 271
Population Apoptotic (%) [8]: 50%
Population Fragmented Nuclei (%) [8]: 64%
Population Healthy Nuclei (%) [8]: 29%
Population Hoechst High Intensity Objects (%) [8]: 31%
Population Membrane Permeable-Phenotype (%) [8]: 10%
Population Mitochondria Different-Phenotype (%) [8]: 10%
Population Mitotic Cells (%) [8]: 50%
Population Normal (%) [8]: 68%
Population Pyknosed Nuclei (%) [8]: 5%
Population Tubulin-Different-Phenotype (%) [8]: 10%
Total Cell Count [8]: 98

CN[C@@H]1C[C@H]2O[C@@](C)([C@@H]1OC)n1c3ccccc3c3c4c(c5c6ccccc6n2c5c31)C(=O)NC4 [STAUROSPORINE]
Population Apoptotic (%) [1]: 75%
Population Fragmented Nuclei (%) [1]: 41%
Population Healthy Nuclei (%) [1]: 14%
Population Hoechst High Intensity Objects (%) [1]: 31%
Population Membrane Permeable-Phenotype (%) [1]: 13%
Population Mitochondria Different-Phenotype (%) [1]: 2%
Population Mitotic Cells (%) [1]: 24%
Population Normal (%) [1]: 68%
Population Pyknosed Nuclei (%) [1]: 43%
Population Tubulin-Different-Phenotype (%) [1]: 10%
Population Apoptotic (%) [2]: 71%
Population Fragmented Nuclei (%) [2]: 48%
Population Healthy Nuclei (%) [2]: 19%
Population Hoechst High Intensity Objects (%) [2]: 46%
Population Membrane Permeable-Phenotype (%) [2]: 47%
Population Mitochondria Different-Phenotype (%) [2]: 11%
Population Mitotic Cells (%) [2]: 28%
Population Normal (%) [2]: 53%
Population Pyknosed Nuclei (%) [2]: 32%
Population Tubulin-Different-Phenotype (%) [2]: 11%
Population Apoptotic (%) [3]: 84% and 63% and 86%
Population Fragmented Nuclei (%) [3]: 30% and 31% and 36%
Population Healthy Nuclei (%) [3]: 9% and 21% and 10%
Population Hoechst High Intensity Objects (%) [3]: 26% and 29% and 21%
Population Mitochondria Different-Phenotype (%) [3]: 0% and 3% and 5%
Population Mitotic Cells (%) [3]: 15% and 36% and 13%
Population Normal (%) [3]: 73%
Population Pyknosed Nuclei (%) [3]: 59% and 46% and 52%
Population Tubulin-Different-Phenotype (%) [3]: 15% and 5%
Population Apoptotic (%) [4]: 77% and 73%
Population Fragmented Nuclei (%) [4]: 48% and 26% and 42%
Population Healthy Nuclei (%) [4]: 14% and 15% and 12%
Population Hoechst High Intensity Objects (%) [4]: 43% and 15%
Population Mitotic Cells (%) [4]: 22% and 26%
Population Normal (%) [4]: 56% and 84%
Population Pyknosed Nuclei (%) [4]: 37% and 57% and 45%
Population Apoptotic (%) [5]: 85%
Population Fragmented Nuclei (%) [5]: 61%
Population Healthy Nuclei (%) [5]: 2%
Population Hoechst High Intensity Objects (%) [5]: 21%
Population Membrane Permeable-Phenotype (%) [5]: 16%
Population Mitochondria Different-Phenotype (%) [5]: 0%
Population Mitotic Cells (%) [5]: 14%
Population Pyknosed Nuclei (%) [5]: 35%
Population Tubulin-Different-Phenotype (%) [5]: 16%
Population Apoptotic (%) [6]: 74%
Population Fragmented Nuclei (%) [6]: 58%
Population Healthy Nuclei (%) [6]: 11%
Population Hoechst High Intensity Objects (%) [6]: 34%
Population Membrane Permeable-Phenotype (%) [6]: 30%
Population Mitochondria Different-Phenotype (%) [6]: 10%
Population Mitotic Cells (%) [6]: 25%
Population Normal (%) [6]: 65%
Population Pyknosed Nuclei (%) [6]: 30%
Population Tubulin-Different-Phenotype (%) [6]: 0%
Population Apoptotic (%) [7]: 92% and 84% and 87%
Population Fragmented Nuclei (%) [7]: 51% and 58% and 59%
Population Healthy Nuclei (%) [7]: 6% and 7%
Population Hoechst High Intensity Objects (%) [7]: 18% and 20% and 22%
Population Membrane Permeable-Phenotype (%) [7]: 30% and 25% and 11%
Population Mitochondria Different-Phenotype (%) [7]: 0% and 3%
Population Mitotic Cells (%) [7]: 7% and 15% and 12%
Population Normal (%) [7]: 81% and 79% and 77%
Population Pyknosed Nuclei (%) [7]: 41% and 34%
Population Apoptotic (%) [8]: 72% and 88% and 77%
Population Healthy Nuclei (%) [8]: 20% and 46% and 37%
Population Hoechst High Intensity Objects (%) [8]: 38% and 27% and 26%
Population Membrane Permeable-Phenotype (%) [8]: 47% and 100% and 92%
Population Mitotic Cells (%) [8]: 27% and 11% and 22%
Population Normal (%) [8]: 61% and 72% and 73%
Population Pyknosed Nuclei (%) [8]: 26% and 36% and 38%
Population Apoptotic (%) [9]: 88% and 84%
Population Fragmented Nuclei (%) [9]: 60% and 64%
Population Healthy Nuclei (%) [9]: 14% and 23%
Population Hoechst High Intensity Objects (%) [9]: 34% and 36%
Population Membrane Permeable-Phenotype (%) [9]: 40% and 37%
Population Mitochondria Different-Phenotype (%) [9]: 6% and 16%
Population Mitotic Cells (%) [9]: 11% and 15%
Population Normal (%) [9]: 65% and 63%
Population Pyknosed Nuclei (%) [9]: 25% and 12%
Population Tubulin-Different-Phenotype (%) [9]: 53% and 54%
Population Apoptotic (%) [10]: 91% and 83%
Population Fragmented Nuclei (%) [10]: 79% and 82%
Population Healthy Nuclei (%) [10]: 10% and 8%
Population Hoechst High Intensity Objects (%) [10]: 44% and 33%
Population Membrane Permeable-Phenotype (%) [10]: 33% and 58%
Population Mitochondria Different-Phenotype (%) [10]: 8% and 0%
Population Mitotic Cells (%) [10]: 8% and 16%
Population Normal (%) [10]: 55% and 66%
Population Pyknosed Nuclei (%) [10]: 10% and 8%
Population Tubulin-Different-Phenotype (%) [10]: 58% and 66%
